What was measured:
Type in all cases: functional
HOP-62 = experiment: Cytotoxicity against human HOP62 cells assessed as cell growth at 10 uM after 48 hrs by SRB assay; conditions: HOP-62, 48 h, read-out: Activity
Procedure, shortened: (§1)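 NCI-60 single-dose screen. Cell lines grown in RPMI 1640 with 5% FBS and 2 mM L-glutamine, plated at 5000–40,000 cells/well according to doubling time, then preincubated 24 h at 37 °C in 5% CO2. Compounds dissolved in DMSO, tested at 10^-5 M for 48 h. Adherent cells fixed with cold TCA (10% final) and stained with 0.4% SRB in 1% acetic acid. Growth expressed as percent of untreated control.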

[1] = Cytotoxicity against human UO31 cells assessed as cell growth at 10 uM after 48 hrs by SRB assay; conditions: UO-31, 48 h, read-out: Activity
Procedure, shortened: (§2)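 NCI-60 single-dose screen at 10^-5 M. Adherent lines are grown in RPMI 1640 with 5% FBS and 2 mM L-glutamine, seeded at 5000–40,000 cells/well by doubling time, and preincubated 24 h at 37 °C in 5% CO2. Drug is added from DMSO stock diluted in medium, then 48 h. Cells are fixed in cold TCA (final 10%) for 60 min and stained with 0.4% SRB in 1% acetic acid. Growth is expressed as % of untreated control using time-zero plates.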

HCT-15 = experiment: Cytotoxicity against human HCT15 cells assessed as cell growth at 10 uM after 48 hrs by SRB assay; conditions: HCT-15, 48 h, read-out: Activity; procedure, shortened: as §1
IGROV-1 = experiment: Cytotoxicity against human IGROV1 cells assessed as cell growth at 10 uM after 48 hrs by SRB assay; conditions: IGROV-1, 48 h, read-out: Activity; procedure, shortened: as §1
MDA-MB-231 = experiment: Cytotoxicity against human MDA-MB-231 cells assessed as cell growth at 10 uM after 48 hrs by SRB assay; conditions: MDA-MB-231, 48 h, read-out: Activity; procedure, shortened: as §1
MOLT-4 = experiment: Cytotoxicity against human MOLT4 cells assessed as cell growth at 10 uM after 48 hrs by SRB assay; conditions: MOLT-4, 48 h, read-out: Activity; procedure, shortened: as §1
M14 = experiment: Cytotoxicity against human M14 cells assessed as cell growth at 10 uM after 48 hrs by SRB assay; conditions: M14, 48 h, read-out: Activity; procedure, shortened: as §1
SW-620 = experiment: Cytotoxicity against human SW620 cells assessed as cell growth at 10 uM after 48 hrs by SRB assay; conditions: SW-620, 48 h, read-out: Activity; procedure, shortened: as §2
SF-268 = experiment: Cytotoxicity against human SF268 cells assessed as cell growth at 10 uM after 48 hrs by SRB assay; conditions: SF-268, 48 h, read-out: Activity; procedure, shortened: as §1
NCI-H460 = experiment: Cytotoxicity against human NCI-H460 cells assessed as cell growth at 10 uM after 48 hrs by SRB assay; conditions: NCI-H460, 48 h, read-out: Activity; procedure, shortened: as §1
[2] = Cytotoxicity against human OVCAR4 cells assessed as cell growth at 10 uM after 48 hrs by SRB assay; conditions: OVCAR-4, 48 h, read-out: Activity; procedure, shortened: as §1
MDA-MB-468 = experiment: Cytotoxicity against human MDA-MB-468 cells assessed as cell growth at 10 uM after 48 hrs by SRB assay; conditions: MDA-MB-468, 48 h, read-out: Activity; procedure, shortened: as §1
RPMI-8226 = experiment: Cytotoxicity against human RPMI8226 cells assessed as cell growth at 10 uM after 48 hrs by SRB assay; conditions: RPMI-8226, 48 h, read-out: Activity; procedure, shortened: as §1
HCC 2998 = experiment: Cytotoxicity against human HCC2998 cells assessed as cell growth at 10 uM after 48 hrs by SRB assay; conditions: HCC 2998, 48 h, read-out: Activity; procedure, shortened: as §1
SR = experiment: Cytotoxicity against human SR cells assessed as cell growth at 10 uM after 48 hrs by SRB assay; conditions: read-out: Activity
Procedure, shortened: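 Leukemia line, NCI-60 single-dose screen at 10^-5 M. Cells are grown in RPMI 1640 with 5% FBS and 2 mM L-glutamine, plated by doubling time, and preincubated 24 h at 37 °C with 5% CO2. After 48 h drug exposure, settled cells are fixed with 80% TCA (final 16%) and stained with SRB. Percent growth is calculated against untreated control and time-zero plates.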

HT-29 = experiment: Cytotoxicity against human HT-29 cells assessed as cell growth at 10 uM after 48 hrs by SRB assay; conditions: HT-29, 48 h, read-out: Activity; procedure, shortened: as §1
SK-MEL-5 = experiment: Cytotoxicity against human SK-MEL-5 cells assessed as cell growth at 10 uM after 48 hrs by SRB assay; conditions: SK-MEL-5, 48 h, read-out: Activity; procedure, shortened: as §1
786-0 = experiment: Cytotoxicity against human 786-0 cells assessed as cell growth at 10 uM after 48 hrs by SRB assay; conditions: 786-0, 48 h, read-out: Activity; procedure, shortened: as §1
TK-10 = experiment: Cytotoxicity against human TK10 cells assessed as cell growth at 10 uM after 48 hrs by SRB assay; conditions: TK-10, 48 h, read-out: Activity; procedure, shortened: as §2
CCRF-CEM = experiment: Cytotoxicity against human CCRF-CEM cells assessed as cell growth at 10 uM after 48 hrs by SRB assay; conditions: read-out: Activity; procedure, shortened: as §1
SK-OV-3 = experiment: Cytotoxicity against human SKOV3 cells assessed as cell growth at 10 uM after 48 hrs by SRB assay; conditions: SK-OV-3, 48 h, read-out: Activity; procedure, shortened: as §1
NCI-H23 = experiment: Cytotoxicity against human NCI-H23 cells assessed as cell growth at 10 uM after 48 hrs by SRB assay; conditions: NCI-H23, 48 h, read-out: Activity; procedure, shortened: as §1
MCF7 = experiment: Cytotoxicity against human MCF7 cells assessed as cell growth at 10 uM after 48 hrs by SRB assay; conditions: MCF7, 48 h, read-out: Activity; procedure, shortened: as §1
HCT-116 = experiment: Cytotoxicity against human HCT116 cells assessed as cell growth at 10 uM after 48 hrs by SRB assay; conditions: HCT-116, 48 h, read-out: Activity; procedure, shortened: as §1
BT-549 = experiment: Cytotoxicity against human BT549 cells assessed as cell growth at 10 uM after 48 hrs by SRB assay; conditions: BT-549, 48 h, read-out: Activity; procedure, shortened: as §1
SNB-75 = experiment: Cytotoxicity against human SNB75 cells assessed as cell growth at 10 uM after 48 hrs by SRB assay; conditions: SNB-75, 48 h, read-out: Activity; procedure, shortened: as §1
U-251 = experiment: Cytotoxicity against human U251 cells assessed as cell growth at 10 uM after 48 hrs by SRB assay; conditions: U-251, 48 h, read-out: Activity; procedure, shortened: as §2
SF-539 = experiment: Cytotoxicity against human SF539 cells assessed as cell growth at 10 uM after 48 hrs by SRB assay; conditions: SF-539, 48 h, read-out: Activity; procedure, shortened: as §1

Cc1cc(C)n(-c2cn3c(-c4ccccc4)csc3n2)n1
growth at 10 µM (HOP-62): 91.4% | growth at 10 µM [1]: 59.2% | growth at 10 µM (HCT-15): 95% | growth at 10 µM (IGROV-1): 76.5% | growth at 10 µM (MDA-MB-231): 86.3% | growth at 10 µM (MOLT-4): 93.9% | growth at 10 µM (M14): 95.4% | growth at 10 µM (SW-620): 102% | growth at 10 µM (SF-268): 98.4% | growth at 10 µM (NCI-H460): 104% | growth at 10 µM [2]: 93% | growth at 10 µM (MDA-MB-468): 102% | growth at 10 µM (RPMI-8226): 93% | growth at 10 µM (HCC 2998): 105% | growth at 10 µM (SR): 80.9% | growth at 10 µM (HT-29): 97.6% | growth at 10 µM (SK-MEL-5): 94.2% | growth at 10 µM (786-0): 98% | growth at 10 µM (TK-10): 124% | growth at 10 µM (CCRF-CEM): 95.4% | growth at 10 µM (SK-OV-3): 89.9% | growth at 10 µM (NCI-H23): 95.4% | growth at 10 µM (MCF7): 88.7% | growth at 10 µM (HCT-116): 101% | growth at 10 µM (BT-549): 95.3% | growth at 10 µM (SNB-75): 64.1% | growth at 10 µM (U-251): 94.7% | growth at 10 µM (SF-539): 94%
